The record followed here is PubChem BioAssay.

Assay [1] can be described thus: RPL19A-GFP modulators, yeast TOR pathway, confirmation, cell-based, S. cerevisiae, flow cytometry, cherry picks, mother/daughter gates (AID 2270;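 active means GFP response below 50% of the DMSO control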). The following applies: S. cerevisiae RPL19A-GFP strain, 3 h, at 10 µM, stronger effect = lower value, 100 = same GFP as DMSO wells.
Assay [2] in a line: LAP4-GFP expression modulators in yeast, confirmation, cell-based, cherry picks, flow cytometry, mother/daughter gates (AID 2271;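 active means GFP response above 150% of the DMSO control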;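 further: ratio of sample to DMSO plate mean so 100% equals DMSO level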). The conditions noted are these: S. cerevisiae LAP4-GFP strain, 3 h, at 10 µM, stronger effect = higher value, 100 means same as DMSO control. In a few lines:
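System: Alexa 633-stained baker's yeast GFP-fusion strain; quantity: 0.2 OD600 cells; timing: compound exposure 3 h at 30 °C, end-over-end rotation; detection: HT flow cytometry, GFP fluorescence channel; measure: per-gate (all, mother, daughter) GFP response vs DMSO; control set: DMSO-only negative wells, rapamycin 400 ng/mL positive wells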
(Flow cytometry measures light scatter and fluorescence of single cells or particles in a stream.)

The nature of assay [3]: modulators of MEP2-GFP levels in yeast, confirmation, S. cerevisiae, flow cytometry GFP, cherry picks (AID 2272;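 active means GFP response above 150% of the DMSO control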;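 further: ratio of well signal to plate DMSO mean so 100% equals DMSO level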). The following applies: S. cerevisiae MEP2-GFP strain, 3 h, at 10 µM, stronger effect = higher value.
A short description of assay [4]: AGP1-GFP expression modulators, hit retest, confirmation, cell-based, flow cytometry, S. cerevisiae, cherry picks (AID 2273).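 Further: median GFP channel fluorescence over the whole cell population gate.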 The conditions noted are these: S. cerevisiae AGP1-GFP strain, 3 h, at 10 µM.
Assay [5] is described as follows: modulators of CIT2-GFP expression in yeast, confirmation, S. cerevisiae, GFP fusion, cherry picks, mother/daughter gates (AID 2274). The following applies: S. cerevisiae CIT2-GFP strain, flow cytometry, 3 h, at 10 µM, stronger effect = higher value.
Where [6] appears, read: measured here: daughter cell gate.
Where [7] appears, read: measured here: mother cell gate.
Where [8] appears, read: measured here: daughter cell gate response.
Where [9] appears, read: measured here: mother cell gate response.

Active and inactive are the calls of the source.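 How the source made its calls, unless noted: active means GFP response above 150% of the DMSO level; inconclusive means fewer than 70 events counted for a yeast strain; inactive means the rest.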

Regarding `O=C(CCc1ccc(S(=O)(=O)N2CCOCC2)cc1)Oc1ccccc1`, the GFP response vs DMSO in assay [1] is 99.6% (inactive); in assay [1] (setting [6]) it was 101%; in assay [1] (setting [7]) it was 99.2%; in assay [3] it was 123% (inactive). For the same molecule, the GFP response relative to DMSO in assay [2] was 111% (inactive); in assay [2] (setting [8]), 112%; in assay [2] (setting [9]), 109%. Moreover, the GFP response, % of DMSO in assay [4] is 97.2% (inactive); in assay [5] it was 110% (inactive); in assay [5] (setting [6]), 110%; in assay [5] (setting [7]), 109%.

On to `CCCN1CCc2c(sc(NC(=S)NC(=O)c3ccccc3)c2C#N)C1`, for which the GFP response vs DMSO in assay [1] was 100% (inactive); in assay [1] (setting [6]), 99.6%; in assay [1] (setting [7]) it was 97.8%; in assay [3], 187% (active). Besides, the GFP response relative to DMSO is 116% (inactive) in assay [2], 107% in assay [2] (setting [8]) and 120% in assay [2] (setting [9]). Also, the GFP response, % of DMSO in assay [4] is 102% (inactive); in assay [5], 106% (inactive); in assay [5] (setting [6]) it was 99.2%; in assay [5] (setting [7]), 108%.

Take `O=[N+]([O-])c1cc(O)c2ncccc2c1`: the GFP response vs DMSO in assay [1] is 99.1% (inactive); in assay [1] (setting [6]) it was 94.2%; in assay [1] (setting [7]), 97.5%; in assay [3] it was 114% (inactive). The GFP response relative to DMSO was 205% (active) in assay [2], 200% in assay [2] (setting [8]) and 204% in assay [2] (setting [9]). Further, the GFP response, % of DMSO in assay [4] was 94.3% (inactive); in assay [5], 122% (inactive); in assay [5] (setting [6]), 112%; in assay [5] (setting [7]) it was 131%.

As for `COc1ccc(C(=O)C2CCCN(C(=O)c3cccs3)C2)cc1F` (stereo unspecified), the GFP response vs DMSO in assay [1] was 102% (inactive); in assay [1] (setting [6]), 101%; in assay [1] (setting [7]), 101%; in assay [3], 99% (inactive). For the same molecule, the GFP response relative to DMSO was 98.2% (inactive) in assay [2], 99.1% in assay [2] (setting [8]) and 98.4% in assay [2] (setting [9]). For the same molecule, the GFP response, % of DMSO in assay [4] was 103% (inactive); in assay [5], 100% (inactive); in assay [5] (setting [6]) it was 103%; in assay [5] (setting [7]) it was 99.3%.

As for `COc1ccc2c(c1)c(C(C)=O)c(C)n2-c1ccccc1OC`, the GFP response vs DMSO in assay [1] was 96.5% (inactive); in assay [1] (setting [6]), 97.8%; in assay [1] (setting [7]), 95.4%; in assay [3], 101% (inactive). For the same molecule, the GFP response relative to DMSO in assay [2] was 101% (inactive); in assay [2] (setting [8]), 99%; in assay [2] (setting [9]) it was 101%. Besides, the GFP response, % of DMSO in assay [4] is 107% (inactive); in assay [5] it was 103% (inactive); in assay [5] (setting [6]) it was 101%; in assay [5] (setting [7]), 103%.

For `CCn1c(=O)c(C(C)=O)c(O)c2ccccc21`, the GFP response vs DMSO in assay [1] is 104% (inactive); in assay [1] (setting [6]) it was 101%; in assay [1] (setting [7]), 104%; in assay [3] it was 96.8% (inactive). Besides, the values for the GFP response relative to DMSO in assay [2], in assay [2] (setting [8]) and in assay [2] (setting [9]) were 89.3% (inactive), 87.7% and 91%, respectively. For the same molecule, the GFP response, % of DMSO was 102% (inactive) in assay [4], 97.3% (inactive) in assay [5], 99.2% in assay [5] (setting [6]) and 91.9% in assay [5] (setting [7]).

Turning to `COc1cc(NC(=O)c2oc3ccccc3c2C)ccc1NC(=O)c1ccco1`, the GFP response vs DMSO in assay [1] is 98% (inactive); in assay [1] (setting [6]), 97.8%; in assay [1] (setting [7]), 98.4%; in assay [3] it was 110% (inactive). For the same molecule, the GFP response relative to DMSO in assay [2] was 97.7% (inactive); in assay [2] (setting [8]), 99%; in assay [2] (setting [9]), 100%. The GFP response, % of DMSO is 102% (inactive) in assay [4], 98.6% (inactive) in assay [5], 97.6% in assay [5] (setting [6]) and 99.3% in assay [5] (setting [7]).

In the case of `CN(C)c1ccc(N=Cc2nc(-c3ccccc3)oc2OC(=O)c2ccccc2)cc1`, the GFP response vs DMSO in assay [1] was 98.6% (inactive); in assay [1] (setting [6]), 100%; in assay [1] (setting [7]) it was 98.5%; in assay [3], 115% (inactive). Besides, the GFP response relative to DMSO was 105% (inactive) in assay [2], 103% in assay [2] (setting [8]) and 105% in assay [2] (setting [9]). The GFP response, % of DMSO was 111% (inactive) in assay [4], 107% (inactive) in assay [5], 103% in assay [5] (setting [6]) and 107% in assay [5] (setting [7]).

For `CSc1ccc(-c2cc(=O)c3ccccc3o2)cc1`, the GFP response vs DMSO was 92% (inactive) in assay [1], 89.3% in assay [1] (setting [6]), 92.5% in assay [1] (setting [7]) and 95.2% (inactive) in assay [3]. The GFP response relative to DMSO in assay [2] was 117% (inactive); in assay [2] (setting [8]), 110%; in assay [2] (setting [9]), 118%. Besides, the GFP response, % of DMSO was 90.5% (inactive) in assay [4], 84.7% (inactive) in assay [5], 81.6% in assay [5] (setting [6]) and 84.8% in assay [5] (setting [7]).

On to `Cc1ccc(SC(=O)c2c(C)noc2-c2cc(C)on2)cc1`, for which the GFP response vs DMSO was 103% (inactive) in assay [1], 102% in assay [1] (setting [6]), 104% in assay [1] (setting [7]) and 126% (inactive) in assay [3]. Also, the GFP response relative to DMSO was 120% (inactive) in assay [2], 120% in assay [2] (setting [8]) and 121% in assay [2] (setting [9]). Moreover, the GFP response, % of DMSO is 107% (inactive) in assay [4], 124% (inactive) in assay [5], 124% in assay [5] (setting [6]) and 121% in assay [5] (setting [7]).

`N/C(Cc1ccc(Cl)c(Cl)c1)=N\OC(=O)c1cccs1`: the GFP response vs DMSO in assay [1] is 94.9% (inactive); in assay [1] (setting [6]) it was 89.4%; in assay [1] (setting [7]), 83%; in assay [3] it was 122% (inactive). For the same molecule, the GFP response relative to DMSO in assay [2] was 226% (active); in assay [2] (setting [8]), 160%; in assay [2] (setting [9]), 206%. The GFP response, % of DMSO in assay [4] is 103% (inactive); in assay [5], 176% (active); in assay [5] (setting [6]), 126%; in assay [5] (setting [7]) it was 159%.

With `O=S(=O)(c1ccc(Oc2ccccc2)cc1)N1CCOCC1`, the GFP response vs DMSO in assay [1] was 98.2% (inactive); in assay [1] (setting [6]), 98.4%; in assay [1] (setting [7]) it was 98.2%; in assay [3] it was 100% (inactive). The GFP response relative to DMSO in assay [2] was 96.2% (inactive); in assay [2] (setting [8]), 95.6%; in assay [2] (setting [9]) it was 97.2%. Further, the GFP response, % of DMSO in assay [4] is 94.1% (inactive); in assay [5] it was 93.9% (inactive); in assay [5] (setting [6]), 94.8%; in assay [5] (setting [7]) it was 94.4%.

As to `Cc1cccc(C)c1OCCOC(=O)c1n[nH]c2ccccc12`, the GFP response vs DMSO in assay [1] was 98.8% (inactive); in assay [1] (setting [6]) it was 97%; in assay [1] (setting [7]) it was 100%; in assay [3] it was 106% (inactive). The GFP response relative to DMSO in assay [2] was 96.5% (inactive); in assay [2] (setting [8]), 93.6%; in assay [2] (setting [9]), 82.8%. Further, the GFP response, % of DMSO is 91.9% (inactive) in assay [4], 95% (inactive) in assay [5], 96.4% in assay [5] (setting [6]) and 93.3% in assay [5] (setting [7]).

`COc1ccccc1CNC(=O)CS(=O)Cc1nc(-c2ccc(OC)c(OC)c2)oc1C` (stereo unspecified): the GFP response vs DMSO was 97.2% (inactive) in assay [1], 97.4% in assay [1] (setting [6]), 98% in assay [1] (setting [7]) and 105% (inactive) in assay [3]. Further, the figures for the GFP response relative to DMSO in assay [2], in assay [2] (setting [8]) and in assay [2] (setting [9]) were 96.7% (inactive), 97.6% and 96.1%, respectively. Moreover, the GFP response, % of DMSO was 97.6% (inactive) in assay [4], 104% (inactive) in assay [5], 108% in assay [5] (setting [6]) and 103% in assay [5] (setting [7]).

For the molecule `COc1ccc2ccccc2c1/C=N/Nc1cccc(C(=O)O)c1`, the GFP response vs DMSO in assay [1] is 99.4% (inactive); in assay [1] (setting [6]), 98.6%; in assay [1] (setting [7]), 100%; in assay [3], 105% (inactive). Moreover, the GFP response relative to DMSO is 98.2% (inactive) in assay [2], 99.1% in assay [2] (setting [8]) and 98.4% in assay [2] (setting [9]). Further, the GFP response, % of DMSO in assay [4] is 102% (inactive); in assay [5] it was 103% (inactive); in assay [5] (setting [6]), 101%; in assay [5] (setting [7]), 102%.

Regarding `O=C1c2ccsc2SCCN1Cc1ccc(F)cc1`, the GFP response vs DMSO is 97% (inactive) in assay [1], 94.4% in assay [1] (setting [6]), 100% in assay [1] (setting [7]) and 90.5% (inactive) in assay [3]. Also, the GFP response relative to DMSO was 111% (inactive) in assay [2], 110% in assay [2] (setting [8]) and 113% in assay [2] (setting [9]). Moreover, the GFP response, % of DMSO in assay [4] was 97.3% (inactive); in assay [5], 100% (inactive); in assay [5] (setting [6]), 103%; in assay [5] (setting [7]) it was 89.5%.
